Laboratory results: ChEMBL document CHEMBL1154900, “Modified phenazines from an Indonesian Streptomyces sp” (2010)
Calls of active or inactive are those of the source. No cut-off for these calls is given here.

How the values were obtained:
[1] = system: Escherichia coli; test: Antibacterial activity against Escherichia coli at 56 ug/disk by agar diffusion method; format: functional, organism-based
Outline: (§1)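 Disk agar diffusion screen. Each sample was loaded per disk at the stated amount, either 14 µg/disk or 24 and 56 µg/disk. All six organisms were tested in one panel: S. aureus, B. subtilis, E. coli, P. aeruginosa, the fungus M. miehei and the yeast C. albicans.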

[2] = system: Bacillus subtilis; test: Antibacterial activity against Bacillus subtilis at 56 ug/disk by agar diffusion method; format: functional, organism-based; outline: as §1
[3] = system: Rhizomucor miehei; test: Antifungal activity against Mucor miehei at 56 ug/disk by agar diffusion method; format: functional, organism-based; outline: as §1
[4] = system: Candida albicans; test: Antifungal activity against Candida albicans at 24 ug/disk by agar diffusion method; format: functional, organism-based; outline: as §1
[5] = system: Candida albicans; test: Antifungal activity against Candida albicans at 56 ug/disk by agar diffusion method; format: functional, organism-based; outline: as §1
[6] = system: Rhizomucor miehei; test: Antifungal activity against Mucor miehei at 24 ug/disk by agar diffusion method; format: functional, organism-based; outline: as §1
[7] = system: Pseudomonas aeruginosa; test: Antibacterial activity against Pseudomonas aeruginosa at 24 ug/disk by agar diffusion method; format: functional, organism-based; outline: as §1
[8] = system: Staphylococcus aureus; test: Antibacterial activity against Staphylococcus aureus at 56 ug/disk by agar diffusion method; format: functional, organism-based; outline: as §1
[9] = system: Pseudomonas aeruginosa; test: Antibacterial activity against Pseudomonas aeruginosa at 56 ug/disk by agar diffusion method; format: functional, organism-based; outline: as §1
[10] = system: Bacillus subtilis; test: Antibacterial activity against Bacillus subtilis at 24 ug/disk by agar diffusion method; format: functional, organism-based; outline: as §1
[11] = system: Escherichia coli; test: Antibacterial activity against Escherichia coli at 24 ug/disk by agar diffusion method; format: functional, organism-based; outline: as §1
[12] = system: Staphylococcus aureus; test: Antibacterial activity against Staphylococcus aureus at 24 ug/disk by agar diffusion method; format: functional; outline: as §1

Row | Structure (SMILES) | Activity [1] | Activity [2] | Activity [3] | Activity [4] | Activity [5] | Activity [6] | Activity [7] | Activity [8] | Activity [9] | Activity [10] | Activity [11] | Activity [12] | inhibition zone (IZ) [11] | zone of inhibition at 24 µg/disc ([12]; read-out: IZ) [mm]
1 | CCC(=O)C(C)C(=O)C1(C)Cc2ccc(OC)c3c2N(C1=O)c1cccc(C(=O)O)c1N3 (centres undefined) | inactive | inactive | inactive | inactive | inactive | inactive | inactive | inactive | inactive | inactive | inactive | inactive | – | –
2 | CCC(=O)C(C)C(=O)C(C)(Cc1ccc(OC)c2nc3c(C(=O)O)cccc3nc12)C(=O)OC (centres undefined) | inactive | inactive | inactive | inactive | inactive | inactive | inactive | inactive | inactive | inactive | – | – | inactive | 14
